# Test results published in ChEMBL document CHEMBL5649168, “Discovery of a selective catalytic p300/CBP inhibitor that targets lineage-specific tumours” (Nature, 2017).
# Activity calls are given as the source filed them. The calls are words filed in the database; no cut-off is given here.
# Key:
# [1] = Toxicity in CB17 SCID mouse xenografted with human LuCaP-77 CR cell assessed as body weight loss at 100 mg/kg, ip BID administered for 7 days relative to control; assay type: organism-based; settings: in vivo, 168 h, time 7 day
# [2] = biological target: Bromodomain-containing protein 4 (Homo sapiens, UniProt O60885); test: Inhibition of BRD4 (unknown origin)
# [3] = biological target: Ca2+ channel (L, dihydropyridine site) (Homo sapiens, UniProt O60840+Q01668+Q13698+Q13936); test: Inhibition of Ca2+ channel (L, dihydropyridine site) (unknown origin) at 10 uM by radioligand binding assay relative to control; assay type: protein assay
# Aurora kinase A = Aurora kinase A (Homo sapiens, UniProt O14965); test: Inhibition of Aurora2 (unknown origin)
# [4] = biological target: Calcium/calmodulin-dependent protein kinase type II subunit alpha (Homo sapiens, UniProt Q9UQM7); test: Inhibition of CAMK2A (unknown origin)
# [5] = Inhibition of CDK7/Cyclin H (unknown origin); parameters: species or system Homo sapiens
# Focal adhesion kinase 1 = Focal adhesion kinase 1 (Homo sapiens, UniProt Q05397); test: Inhibition of FAK (unknown origin)
# [6] = biological target: Fibroblast growth factor receptor 1 (Homo sapiens, UniProt P11362); test: Inhibition of FGFR1 (unknown origin)
# [7] = biological target: Glycogen synthase kinase-3 beta (Homo sapiens, UniProt P49841); test: Inhibition of Gsk3beta (unknown origin)
# [8] = biological target: Insulin-like growth factor 1 receptor (Homo sapiens, UniProt P08069); test: Inhibition of IGF1R (unknown origin)
# Insulin receptor = Insulin receptor (Homo sapiens, UniProt P06213); test: Inhibition of InsR (unknown origin)
# [9] = biological target: Tyrosine-protein kinase JAK3 (Homo sapiens, UniProt P52333); test: Inhibition of JAK3 (unknown origin)
# [10] = biological target: Mitogen-activated protein kinase kinase kinase 10 (Homo sapiens, UniProt Q02779); test: Inhibition of MAP3K10 (unknown origin)
# [11] = biological target: Mitogen-activated protein kinase kinase kinase kinase 2 (Homo sapiens, UniProt Q12851); test: Inhibition of MAP4K2 (unknown origin)
# [12] = biological target: Mitogen-activated protein kinase kinase kinase kinase 4 (Homo sapiens, UniProt O95819); test: Inhibition of MAP4K4 (unknown origin)
# [13] = biological target: Dual specificity mitogen-activated protein kinase kinase 2 (Homo sapiens, UniProt P36507); test: Inhibition of MEK2 (unknown origin)
# [14] = biological target: Serine/threonine-protein kinase Nek2 (Homo sapiens, UniProt P51955); test: Inhibition of Nek2 (unknown origin)
# [15] = biological target: CREB-binding protein/Histone acetyltransferase p300 (Homo sapiens, UniProt Q09472+Q92793); test: Inhibition of p300/CBP in human 22Rv1 cells assessed as reduction in H3K9Ac level incubated for 1 hr by Hoechst 33342 staining based high content microscopy analysis; assay type: cell-based
# Outline: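 Cells received an 8-point half-log dilution series from 10 µM. They were then fixed in 10% formaldehyde (10 min, RT), permeabilised with 0.1% Triton X-100 and blocked with 1% BSA for 1 h. Primary antibodies were applied overnight at 4 °C, followed by Alexa488 anti-rabbit, Alexa555 anti-mouse and Hoechst 33342 for 1 h. Fifteen fields per well were imaged and average mean intensity taken. EC50 came from a sigmoidal fit.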
# SK-MEL-5 = test: Antiproliferative activity against human SK-MEL-5 cells assessed as inhibition of cell viability incubated for 3 to 5 days by Celltiter-Glo luminescent assay; assay type: functional, cell-based
# WM 266-4 = test: Antiproliferative activity against human WM266-4 cells assessed as inhibition of cell viability incubated for 3 to 5 days by Celltiter-Glo luminescent assay; assay type: functional, cell-based
# G-361 = test: Antiproliferative activity against human G361 cells assessed as inhibition of cell viability incubated for 3 to 5 days by Celltiter-Glo luminescent assay; assay type: functional, cell-based
# NCI-H69 = test: Antiproliferative activity against human NCI-H69 cells assessed as inhibition of cell viability incubated for 3 to 5 days by Celltiter-Glo luminescent assay; assay type: functional, cell-based
# NCI-H1417 = test: Antiproliferative activity against human NCI-H1417 cells assessed as inhibition of cell viability incubated for 3 to 5 days by Celltiter-Glo luminescent assay; assay type: functional, cell-based
# NCI-H187 = test: Antiproliferative activity against human NCI-H187 cells assessed as inhibition of cell viability incubated for 3 to 5 days by Celltiter-Glo luminescent assay; assay type: functional, cell-based
# MDA-MB-157 = test: Antiproliferative activity against human MDA-MB-157 cells assessed as inhibition of cell viability incubated for 3 to 5 days by Celltiter-Glo luminescent assay; assay type: functional, cell-based
# Granta-519 = test: Antiproliferative activity against human Granta-519 cells assessed as inhibition of cell viability incubated for 3 to 5 days by Celltiter-Glo luminescent assay; assay type: functional, cell-based
# NCI-H929 = test: Antiproliferative activity against human NCI-H929 cells assessed as inhibition of cell viability incubated for 3 to 5 days by Celltiter-Glo luminescent assay; assay type: functional, cell-based
# L-363 = test: Antiproliferative activity against human L-363 cells assessed as inhibition of cell viability incubated for 3 to 5 days by Celltiter-Glo luminescent assay; assay type: functional, cell-based
# Daudi = test: Antiproliferative activity against human Daudi cells assessed as inhibition of cell viability incubated for 3 to 5 days by Celltiter-Glo luminescent assay; assay type: functional, cell-based
# Raji = test: Antiproliferative activity against human Raji cells assessed as inhibition of cell viability incubated for 3 to 5 days by Celltiter-Glo luminescent assay; assay type: functional, cell-based
# U-2973 = test: Antiproliferative activity against human U-2973 cells assessed as inhibition of cell viability incubated for 3 to 5 days by Celltiter-Glo luminescent assay; assay type: functional, cell-based
# SU-DHL-6 = test: Antiproliferative activity against human SU-DHL-6 cells assessed as inhibition of cell viability incubated for 3 to 5 days by Celltiter-Glo luminescent assay; assay type: functional, cell-based
# DOHH-2 = test: Antiproliferative activity against human DOHH-2 cells assessed as inhibition of cell viability incubated for 3 to 5 days by Celltiter-Glo luminescent assay; assay type: functional, cell-based
# U-2940 = test: Antiproliferative activity against human U-2940 cells assessed as inhibition of cell viability incubated for 3 to 5 days by Celltiter-Glo luminescent assay; assay type: functional, cell-based
# HL-60 = test: Antiproliferative activity against human HL-60 cells assessed as inhibition of cell viability incubated for 3 to 5 days by Celltiter-Glo luminescent assay; assay type: functional, cell-based
# EOL1 = test: Antiproliferative activity against human EOL-1 cells assessed as inhibition of cell viability incubated for 3 to 5 days by Celltiter-Glo luminescent assay; assay type: functional, cell-based
# [16] = AUC in CB17 SCID mouse xenografted with LuCaP-77 CR cell at 200 mg/kg, ip administered for 7 days; assay type: ADME, organism-based; settings: in vivo, time 7 day
# [17] = AUC in CB17 SCID mouse xenografted with LuCaP-77 CR cell at 100 mg/kg, ip administered for 7 days; assay type: ADME, organism-based; settings: in vivo, time 7 day
# [18] = Cmax in CB17 SCID mouse xenografted with LuCaP-77 CR cell at 50 mg/kg, ip administered for 7 days; assay type: ADME, organism-based; settings: in vivo, time 7 day
# LuCaP-77 CR cell = settings: Homo sapiens, dose 100.0 mg/kg, time 7.0 day
# Chain of Glycogen synthase kinase-3 beta (P49841 whole entry): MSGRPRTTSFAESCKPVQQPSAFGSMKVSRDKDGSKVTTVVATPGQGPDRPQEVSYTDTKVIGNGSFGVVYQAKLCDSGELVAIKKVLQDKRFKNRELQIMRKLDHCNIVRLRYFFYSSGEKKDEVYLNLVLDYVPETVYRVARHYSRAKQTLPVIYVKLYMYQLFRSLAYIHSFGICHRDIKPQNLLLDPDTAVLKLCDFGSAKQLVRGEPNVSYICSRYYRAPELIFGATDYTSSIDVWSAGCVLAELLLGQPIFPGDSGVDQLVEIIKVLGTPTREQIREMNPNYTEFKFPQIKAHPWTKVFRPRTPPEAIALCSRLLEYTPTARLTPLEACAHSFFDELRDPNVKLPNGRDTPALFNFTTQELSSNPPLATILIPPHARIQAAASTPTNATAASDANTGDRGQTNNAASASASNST
# Chain of Calcium/calmodulin-dependent protein kinase type II subunit alpha (Q9UQM7 whole entry): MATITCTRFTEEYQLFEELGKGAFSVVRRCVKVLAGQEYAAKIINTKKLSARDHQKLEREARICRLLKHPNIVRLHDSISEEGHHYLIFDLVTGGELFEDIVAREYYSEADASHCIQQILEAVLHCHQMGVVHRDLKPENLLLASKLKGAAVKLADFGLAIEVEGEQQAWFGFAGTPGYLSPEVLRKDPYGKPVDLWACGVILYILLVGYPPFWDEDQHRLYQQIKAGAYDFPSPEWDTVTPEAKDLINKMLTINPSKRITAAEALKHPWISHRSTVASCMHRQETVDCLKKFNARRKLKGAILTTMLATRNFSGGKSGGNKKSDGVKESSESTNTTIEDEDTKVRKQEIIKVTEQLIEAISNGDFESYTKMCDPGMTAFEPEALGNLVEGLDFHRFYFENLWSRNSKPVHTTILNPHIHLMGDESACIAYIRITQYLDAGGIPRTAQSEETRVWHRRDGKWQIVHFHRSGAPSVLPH
# Chain of Insulin receptor (P06213 28-758 limits assumed): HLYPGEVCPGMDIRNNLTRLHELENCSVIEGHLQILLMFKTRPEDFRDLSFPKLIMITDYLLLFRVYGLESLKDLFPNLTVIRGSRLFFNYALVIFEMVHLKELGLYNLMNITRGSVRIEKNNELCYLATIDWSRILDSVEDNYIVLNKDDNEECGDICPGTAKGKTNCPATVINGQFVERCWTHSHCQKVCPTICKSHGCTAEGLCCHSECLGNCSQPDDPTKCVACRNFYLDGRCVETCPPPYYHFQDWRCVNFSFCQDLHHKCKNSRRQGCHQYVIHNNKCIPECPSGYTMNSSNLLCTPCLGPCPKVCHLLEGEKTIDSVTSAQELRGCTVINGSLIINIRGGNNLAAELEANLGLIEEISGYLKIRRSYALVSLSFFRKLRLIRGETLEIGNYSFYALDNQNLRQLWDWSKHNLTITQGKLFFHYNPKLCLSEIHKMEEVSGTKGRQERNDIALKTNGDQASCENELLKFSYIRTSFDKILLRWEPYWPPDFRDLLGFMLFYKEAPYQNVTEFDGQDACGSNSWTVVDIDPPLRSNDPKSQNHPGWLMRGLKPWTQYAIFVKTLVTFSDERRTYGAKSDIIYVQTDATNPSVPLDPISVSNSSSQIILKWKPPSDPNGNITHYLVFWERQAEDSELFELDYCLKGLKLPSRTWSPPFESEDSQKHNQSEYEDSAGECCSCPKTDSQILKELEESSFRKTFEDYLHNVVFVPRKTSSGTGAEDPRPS
# Chain of Insulin receptor (P06213 763-1382 limits assumed): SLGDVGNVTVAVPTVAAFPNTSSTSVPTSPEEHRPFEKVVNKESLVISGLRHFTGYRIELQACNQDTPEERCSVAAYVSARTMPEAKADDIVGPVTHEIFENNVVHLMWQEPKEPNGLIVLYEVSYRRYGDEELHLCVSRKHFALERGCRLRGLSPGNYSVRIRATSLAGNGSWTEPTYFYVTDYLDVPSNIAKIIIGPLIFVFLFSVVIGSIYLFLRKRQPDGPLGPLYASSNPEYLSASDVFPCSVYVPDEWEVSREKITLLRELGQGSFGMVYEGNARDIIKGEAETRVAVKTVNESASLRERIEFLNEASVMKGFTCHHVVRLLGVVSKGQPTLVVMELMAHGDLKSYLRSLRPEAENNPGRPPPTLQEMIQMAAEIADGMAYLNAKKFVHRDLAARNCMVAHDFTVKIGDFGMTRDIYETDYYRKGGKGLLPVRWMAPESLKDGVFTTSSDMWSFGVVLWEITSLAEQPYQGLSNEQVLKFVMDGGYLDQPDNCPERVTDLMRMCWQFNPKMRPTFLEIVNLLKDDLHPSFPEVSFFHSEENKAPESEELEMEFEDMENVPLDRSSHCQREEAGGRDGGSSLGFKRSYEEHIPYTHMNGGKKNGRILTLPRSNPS
# Chain of Dual specificity mitogen-activated protein kinase kinase 2 (P36507 whole entry): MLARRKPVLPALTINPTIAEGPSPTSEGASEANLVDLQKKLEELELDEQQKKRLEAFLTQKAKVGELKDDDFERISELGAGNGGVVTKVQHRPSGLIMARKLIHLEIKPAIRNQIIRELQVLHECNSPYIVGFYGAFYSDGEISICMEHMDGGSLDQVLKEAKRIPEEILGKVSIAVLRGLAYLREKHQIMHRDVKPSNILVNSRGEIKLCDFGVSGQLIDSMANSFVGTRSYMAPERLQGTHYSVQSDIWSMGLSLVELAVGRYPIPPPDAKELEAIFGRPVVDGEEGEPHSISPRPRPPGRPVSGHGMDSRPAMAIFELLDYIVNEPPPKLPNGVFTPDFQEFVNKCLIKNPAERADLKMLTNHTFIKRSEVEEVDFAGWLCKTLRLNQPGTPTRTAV
# Chain of Serine/threonine-protein kinase Nek2 (P51955 whole entry): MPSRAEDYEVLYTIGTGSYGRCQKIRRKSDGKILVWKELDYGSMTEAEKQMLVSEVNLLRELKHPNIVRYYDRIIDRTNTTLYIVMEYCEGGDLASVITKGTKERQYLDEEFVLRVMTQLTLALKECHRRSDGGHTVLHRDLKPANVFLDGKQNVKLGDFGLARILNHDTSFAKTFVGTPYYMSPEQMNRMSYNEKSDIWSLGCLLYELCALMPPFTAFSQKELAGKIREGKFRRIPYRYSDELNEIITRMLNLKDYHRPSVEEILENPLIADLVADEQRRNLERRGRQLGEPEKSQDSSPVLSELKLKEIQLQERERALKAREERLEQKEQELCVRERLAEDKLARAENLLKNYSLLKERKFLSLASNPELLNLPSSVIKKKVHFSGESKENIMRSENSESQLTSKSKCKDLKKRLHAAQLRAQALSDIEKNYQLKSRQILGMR
# Chain of Mitogen-activated protein kinase kinase kinase 10 (Q02779 whole entry): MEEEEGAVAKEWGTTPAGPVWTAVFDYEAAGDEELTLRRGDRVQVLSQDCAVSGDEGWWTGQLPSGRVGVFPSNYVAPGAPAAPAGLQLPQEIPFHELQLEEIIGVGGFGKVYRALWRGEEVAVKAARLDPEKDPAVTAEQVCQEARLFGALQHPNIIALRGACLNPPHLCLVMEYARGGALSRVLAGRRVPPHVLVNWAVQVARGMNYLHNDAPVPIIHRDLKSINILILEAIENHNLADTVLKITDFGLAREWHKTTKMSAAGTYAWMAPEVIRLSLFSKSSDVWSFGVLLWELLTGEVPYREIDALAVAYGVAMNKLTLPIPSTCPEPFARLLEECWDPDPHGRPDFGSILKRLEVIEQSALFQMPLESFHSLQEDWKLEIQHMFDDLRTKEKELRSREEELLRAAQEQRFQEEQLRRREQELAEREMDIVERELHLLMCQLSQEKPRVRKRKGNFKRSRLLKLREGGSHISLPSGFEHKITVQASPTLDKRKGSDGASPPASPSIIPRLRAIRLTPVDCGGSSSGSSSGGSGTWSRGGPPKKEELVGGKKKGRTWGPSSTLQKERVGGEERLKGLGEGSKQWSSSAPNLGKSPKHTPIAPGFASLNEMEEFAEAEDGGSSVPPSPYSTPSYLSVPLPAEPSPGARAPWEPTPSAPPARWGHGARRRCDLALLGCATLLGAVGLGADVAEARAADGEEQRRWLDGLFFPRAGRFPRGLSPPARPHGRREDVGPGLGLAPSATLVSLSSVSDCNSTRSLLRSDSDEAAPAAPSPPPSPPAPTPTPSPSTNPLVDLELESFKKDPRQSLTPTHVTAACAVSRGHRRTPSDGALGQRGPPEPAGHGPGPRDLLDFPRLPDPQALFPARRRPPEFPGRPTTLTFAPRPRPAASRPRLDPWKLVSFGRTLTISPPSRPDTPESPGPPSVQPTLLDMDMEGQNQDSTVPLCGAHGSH
# Chain of Fibroblast growth factor receptor 1 (P11362 whole entry): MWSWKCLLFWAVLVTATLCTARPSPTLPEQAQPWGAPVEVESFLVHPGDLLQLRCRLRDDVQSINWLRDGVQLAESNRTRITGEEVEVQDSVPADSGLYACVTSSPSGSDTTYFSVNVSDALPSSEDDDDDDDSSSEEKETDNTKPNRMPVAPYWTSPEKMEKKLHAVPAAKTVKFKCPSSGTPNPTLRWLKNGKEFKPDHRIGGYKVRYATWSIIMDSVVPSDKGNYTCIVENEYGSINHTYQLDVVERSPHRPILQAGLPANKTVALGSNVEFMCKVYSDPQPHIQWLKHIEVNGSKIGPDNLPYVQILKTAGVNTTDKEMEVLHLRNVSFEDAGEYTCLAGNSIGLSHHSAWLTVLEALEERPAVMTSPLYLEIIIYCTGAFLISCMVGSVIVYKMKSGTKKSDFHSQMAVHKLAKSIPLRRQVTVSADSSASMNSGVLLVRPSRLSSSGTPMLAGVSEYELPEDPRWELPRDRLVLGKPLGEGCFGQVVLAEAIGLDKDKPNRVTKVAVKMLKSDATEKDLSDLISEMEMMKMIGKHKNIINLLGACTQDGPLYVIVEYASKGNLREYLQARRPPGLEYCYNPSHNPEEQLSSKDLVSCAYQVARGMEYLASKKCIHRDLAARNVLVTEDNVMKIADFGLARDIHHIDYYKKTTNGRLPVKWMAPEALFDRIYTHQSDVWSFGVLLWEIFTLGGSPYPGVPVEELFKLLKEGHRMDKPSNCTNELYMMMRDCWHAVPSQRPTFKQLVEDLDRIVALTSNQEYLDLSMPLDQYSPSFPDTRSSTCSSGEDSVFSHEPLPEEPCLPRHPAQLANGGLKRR
smiles,measurement,setting,value
CNC(=O)Nc1ccc2c(c1)CC[C@@]21OC(=O)N(CC(=O)N(Cc2ccc(F)cc2)[C@@H](C)C(F)(F)F)C1=O [A-485],Activity,[1],9%
same,IC50,[2],> 10 µM
same,inhibition at 10 µM,[3],-9%
same,IC50,Aurora kinase A,> 10 µM
same,IC50,[4],> 10 µM
same,IC50,[5],> 10 µM
same,IC50,Focal adhesion kinase 1,> 10 µM
same,IC50,[6],> 10 µM
same,IC50,[7],> 10 µM
same,IC50,[8],> 10 µM
same,IC50,Insulin receptor,> 10 µM
same,IC50,[9],> 10 µM
same,IC50,[10],> 10 µM
same,IC50,[11],> 10 µM
same,IC50,[12],> 10 µM
same,IC50,[13],> 10 µM
same,IC50,[14],> 10 µM
same,INH,[15],> 10 µM
same,EC50,SK-MEL-5,0.91 µM
same,EC50,WM 266-4,1.91 µM
same,EC50,G-361,3.77 µM
same,EC50,NCI-H69,> 10 µM
same,EC50,NCI-H1417,> 10 µM
same,EC50,NCI-H187,> 10 µM
same,EC50,MDA-MB-157,4.59 µM
same,EC50,Granta-519,3.28 µM
same,EC50,NCI-H929,0.33 µM
same,EC50,L-363,0.51 µM
same,EC50,Daudi,0.43 µM
same,EC50,Raji,0.46 µM
same,EC50,U-2973,0.66 µM
same,EC50,SU-DHL-6,0.75 µM
same,EC50,DOHH-2,0.75 µM
same,EC50,U-2940,1.33 µM
same,EC50,HL-60,> 10 µM
same,EC50,EOL1,> 10 µM
same,AUC at 168 h,[16],2950 µg·h/mL
same,AUC at 168 h,[17],417 µg·h/mL
same,Cmax,[18],14700 ng/mL
same,inhibition,LuCaP-77 CR cell,Active
